From PubChem
Rows were chosen to be rich in hits. Some 3.8% of all compounds tested hit in one or more screens of this group.
ARNT TACC3 PPI: disruptors of ARNT/TACC3 protein interaction, primary screen, biochemical, AlphaScreen, single concentration; AlphaScreen His-ARNT PAS-B/GST-TACC3 binding, luminescence; TACC3 fragment carries E629A point mutation; inhibition, % at 9.99 µM; actives 0.66% (n = 390,000); AID 623870, 2012;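 active means mean inhibition of replicates at least 50% and at least half of replicates each reaching 50%; inconclusive means half or more replicates reach 50% but mean below 50%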;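 further: 0% = complete ARNT plus TACC3 wells and 100% = ARNT alone without TACC3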
Xi reactivation: activators of inactive X chromosome reactivation, primary screen, imaging, XiGFP fibroblasts, GFP high-content imaging, set 2; activation, % at 7.58 µM; AID 743238, 2013; XiGFP mouse fibroblasts, % GFP-positive cells imaging, 3 d; cells co-treated with 5-aza-dC sensitizer; scaled so ellipticine positive control = 100%; actives 0.055% (n = 360,000);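 active means mean normalized replicate activation at least 10% and every replicate at or above 10%; inconclusive means only one of the two criteria met; inactive means mean below 10% and not all replicates reach 10%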;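 further: 0% = median of on-plate neutral control wells and 100% = ellipticine 6 µM median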
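Material: SV40-immortalized XiGFP fibroblast cells, line 68-5-11 | Buffer or medium: DMEM containing 5-aza-dC | Dosing: One concentration, pinned | Times: 3 d treatment, 15 min room-temperature fixation | Controls: Ellipticine 6 µM positive control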
DENV2 CPE rescue: inhibitors of DENV2 cytopathic effect, primary screen, cell-based, plate reader, single concentration; DENV2-infected cells, cytopathic effect rescue; CPE inhibition, % at 9.99 µM; AID 651640, 2012; actives 1.7% (n = 350,000); in the data active means CPE inhibition above about 20%, passing the limit was not always enough; inconclusive means no clear call, values can overlap the other calls; tested in BHK-21 cells;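 further: 0% = median of neutral control wells and 100% = median of positive control wells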
FGF22 binding: binders of human FGF22 protein, primary screen, FGF22 synaptogenesis inhibitor project, biophysical, thermal shift, single point. recombinant FGF22 thermal shift, SYPRO orange fluorescence; percent of sucrose octasulfate shift, DMSO zero. activity (Tm shift, normalised), % at 9.99 µM. actives 1.5% (n = 340,000);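 active means mean Tm shift, scaled 0 neutral to 100 positive control, at about 1.3% or above, every replicate too, limit read from the data; inconclusive means no clear call, values can overlap the other calls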
Target sequence (Q9HCT0 whole entry, looked up): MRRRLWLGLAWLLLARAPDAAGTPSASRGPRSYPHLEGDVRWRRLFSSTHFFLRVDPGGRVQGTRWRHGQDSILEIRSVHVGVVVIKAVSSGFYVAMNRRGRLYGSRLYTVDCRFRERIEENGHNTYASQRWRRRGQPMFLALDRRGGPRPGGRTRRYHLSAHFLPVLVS
FN deposit inh: inhibitors of fibronectin matrix deposition, primary screen, AH1F cells, Alexa488-fibronectin fluorescence, plate reader; AH1F fibroblasts, overnight; inhibition, % at 12.6 µM; actives 0.086% (n = 350,000);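 active means mean inhibition across replicates of 30% or more, regardless of how many single replicates reach that level; inconclusive means mean under 30% yet at least half of replicates reach 30%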;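 further: positive control wells lacked labelled fibronectin entirely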
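Material: AH1F fibroblasts assembling fluorescent fibronectin matrix; amount: 10000 AH1F cells/well; medium: DMEM, 2% serum; reagent: Alexa488-fibronectin, 24 nM final in well; dosing: single compound dose, delivered by pin transfer; incubation: 1 h adhesion, overnight exposure; detection: fluorescence after three HBSS washes, excitation 485 nm, emission 525 nm; measure: fibronectin deposition inhibition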
SIRT5 block: SIRT5 desuccinylase inhibitors, primary screen, biochemical, fluorescence imaging, single point, set 5; NAD-dependent protein deacylase sirtuin-5, mitochondrial (Homo sapiens), Q9NXA8; Purified SirT5, succinyl-peptide AMC, trypsin-coupled fluorescence; inhibition, % at 15 µM; actives 1.1% (n = 330,000); in the data active means inhibition above about 15%; inconclusive means no clear call, values can overlap the other calls
Target sequence (Q9NXA8 whole entry, looked up): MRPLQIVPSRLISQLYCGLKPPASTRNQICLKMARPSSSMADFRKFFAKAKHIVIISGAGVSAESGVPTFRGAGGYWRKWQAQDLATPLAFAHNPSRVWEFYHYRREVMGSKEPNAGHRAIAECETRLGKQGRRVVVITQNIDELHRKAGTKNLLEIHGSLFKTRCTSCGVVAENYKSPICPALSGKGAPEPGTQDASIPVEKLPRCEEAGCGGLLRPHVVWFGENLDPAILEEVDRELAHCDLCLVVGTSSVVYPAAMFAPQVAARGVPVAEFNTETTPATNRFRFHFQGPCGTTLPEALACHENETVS
* hit, by the source's call; ? = inconclusive; . = no result shown; ! = not confirmed by another sample.

SMILES | ARNT TACC3 PPI | Xi reactivation | DENV2 CPE rescue | FGF22 binding | FN deposit inh | SIRT5 block
CCCNC(=O)N(C)C[C@H]1Oc2ncc(C3=CCCC3)cc2C(=O)N([C@H](C)CO)C[C@H]1C | 3 | -1 | 2 | 0 | . | -4
CNC(=S)NNC(=O)c1noc(C)c1C(=O)N1CCN(C(c2ccccc2)c2ccccc2)CC1 | 6 | 0 | 4 | 44* | 9 | 2
O=C(O)CCNC(=O)c1ccc(NC(=O)Cc2ccc(Cl)cc2)cc1 | 7 | 0 | . | . | 12 | 26*
COc1ccc(C2=Nc3ccccc3N(C(=O)c3ccncc3)C2C(=O)NC(C)C)cc1 (stereo not given) | . | 0 | 59* | 0 | 2 | 3
Cc1nn(C)cc1NC(=O)C[C@H]1CC[C@H]2[C@@H](COc3ccc(NC(=O)C4CCOCC4)cc3C(=O)N2C)O1 | -3 | 0 | -1 | 0 | -7 | -7
C[C@@H]1CN(C)C(=O)c2cc(NS(C)(=O)=O)ccc2O[C@@H]1CN(C)C | . | 0 | . | . | -4 | .
CN(C)CC(=O)Nc1ccc2c(c1)[C@H]1C[C@H](CC(=O)NCc3cccnc3)O[C@H](CO)[C@H]1O2 | 1 | 0 | 17 | 0 | -4 | -2
C[C@@H]1CN([C@H](C)CO)C(=O)c2cccc(NS(C)(=O)=O)c2O[C@@H]1CN(C)C(=O)Nc1ccc2c(c1)OCO2 | 15 | 1 | -12 | -1 | . | 0
CCOC(=O)Cc1csc(N/N=C/c2cccc([N+](=O)[O-])c2)n1 | 0 | 0 | 29* | 0 | -4 | -2
Cc1noc(C)c1NC(=O)N(C)C[C@@H]1Oc2ccc(NS(=O)(=O)c3c(C)noc3C)cc2C(=O)N([C@H](C)CO)C[C@@H]1C | . | 0 | . | . | . | .
O=C(O)COc1ccc(/C=N/NC(=O)c2ccc(-c3csc(Nc4ccc(Cl)cc4)n3)cc2)cc1 | -2 | 0 | . | 0 | -5 | 28*
CCN1CCN(CCc2nc3cc(NC(=O)COc4ccc(Cl)cc4)ccc3n2C)CC1 | 1 | 0 | 25* | 0 | 2 | -4
C[C@@H]1CCCCO[C@@H](CN(C)C(=O)Nc2ccc3c(c2)OCO3)[C@@H](C)CN([C@H](C)CO)C(=O)c2cc(NC(=O)Nc3ccc4c(c3)OCO4)ccc2O1 | 5 | 0 | -4 | 0 | -5 | 17*
COc1ccccc1S(=O)(=O)N[C@H]1C=C[C@@H](CC(=O)NCc2cccc(F)c2)O[C@H]1CO | -3 | 0 | 23* | 0 | -1 | 0
N#Cc1ccccc1OCC(=O)Nc1nc(-c2ccccn2)cs1 | . | 1 | -1 | 0 | 8 | 1
C[C@@H]1CN([C@@H](C)CO)C(=O)Cc2cc(NC(=O)CCCCCC(=O)Nc3ccccc3N)ccc2O[C@@H]1CN(C)Cc1ccc2c(c1)OCO2 | -3 | -1 | 60* | 0 | . | 6
Cc1noc(C)c1S(=O)(=O)Nc1cccc2c1O[C@@H](CN(C)S(=O)(=O)c1ccc(F)cc1)[C@@H](C)CN([C@H](C)CO)C2=O | 2 | -1 | 1 | 0 | . | 0
CC(=O)Nc1ccc2c(c1)CC(=O)N(C)C[C@H](C)[C@H](CN(C)C(C)=O)O2 | . | 0 | . | . | 1 | .
CCCN1[C@@H]2c3ccc(-c4ccccc4)c(=O)n3C[C@@H]2[C@@H](CO)[C@@H]1C(=O)N[C@H](C)c1ccccc1 | 2 | 0 | -3 | 0 | . | 3
COc1ccc(NC(=O)Nc2ccc3c(c2)C(=O)N([C@@H](C)CO)C[C@@H](C)[C@@H](CN(C)CC2CCCCC2)OCCCC[C@H](C)O3)cc1 | 0 | 0 | ? | 1.3* | . | -2
Cc1onc(-c2c(F)cccc2Cl)c1C(=O)OCC(=O)NC(=O)NCC(C)C | 0 | 0 | 1 | 43* | . | 1
C[C@@H]1CN([C@H](C)CO)C(=O)c2cc(-c3cccc(C#N)c3)cnc2O[C@H]1CN(C)C(=O)c1ccccn1 | 1 | -2 | 4 | 0 | . | -5
CCc1ccc(-n2c(=S)sc3c(=O)[nH]c(SCC(=O)NC4CCCCC4)nc32)cc1 | . | 0 | 5 | 44* | -3 | .
CCCn1c(=O)[nH]c(=O)c2c1nc(-c1ccc(C#N)cc1)n2CCOC | 10 | 0 | -4 | 0 | -5 | -48
COc1ccc(NC(=O)Nc2ccc3c(c2)C(=O)N([C@@H](C)CO)C[C@@H](C)[C@H](CN(C)S(=O)(=O)c2ccccc2)OCCCC[C@@H](C)O3)cc1 | -5 | 0 | 15 | 0 | -7 | 15*
SMILES | ARNT TACC3 PPI | Xi reactivation | DENV2 CPE rescue | FGF22 binding | FN deposit inh | SIRT5 block
O=C(O)C1Cc2[nH]cnc2C(c2ccccc2O)N1 (stereo not given) | 82* | . | . | . | . | .
OCCNC(=S)Nc1ccc(Cl)c(Cl)c1 | 1 | 0 | ? | 1.4* | 0 | 0
O=C(O)c1ccc2c(c1)C(=O)N(c1ccc(C(=O)OCC(=O)c3ccccc3)cc1)C2=O | 5 | 0 | -10 | . | 9 | 0
COc1ccc(S(=O)(=O)N(C)C[C@H]2Oc3c(NC(=O)Nc4ccc5c(c4)OCO5)cccc3C(=O)N([C@H](C)CO)C[C@H]2C)cc1 | -1 | 0 | 15 | 0 | . | -2
C[C@H](CO)N1C[C@H](C)[C@H](CN(C)Cc2ccc(C(F)(F)F)cc2)Oc2ccc(NC(=O)Nc3ccccc3)cc2CC1=O | 6 | 0 | 25* | 0 | . | -1
O=C(C[C@@H]1CC[C@@H]2[C@H](COC[C@@H](O)CN2C(=O)Nc2cccc(Cl)c2)O1)NCc1ccccc1F | -11 | 0 | -1 | 0 | 0 | -2
C[C@@H]1CCCCO[C@@H](CN(C)C(=O)Cc2ccccc2)[C@H](C)CN([C@H](C)CO)C(=O)c2cc(NC(=O)c3ccncc3)ccc2O1 | -4 | 0 | -6 | 0 | . | 1
CCN(C(=O)N(CC)c1ccccc1)c1ccccc1 | . | . | 20* | 0 | . | .
C[C@@H]1CN([C@@H](C)CO)C(=O)c2cccc(NS(=O)(=O)c3ccccc3)c2O[C@@H]1CN(C)C(=O)Nc1ccc(C(F)(F)F)cc1 | 5 | . | 6 | 0 | . | 8
CN(C)CC#Cc1ccc([C@@H]2[C@@H](CO)N3CCCCN(C(=O)Nc4ccc(F)cc4)C[C@@H]23)cc1 | 6 | 0 | ? | 0 | . | -2
CC1CCC(CN2CCN=C2Nc2ccccc2)CC1 (stereo not given) | -4 | 0 | 40* | 0 | 2 | .
O=C(CN1CCCC1)Nc1ccc2c(c1)CCC2 | -6 | 0 | -7 | 42 | 1 | -11
O=C1CCCC2=C1C(c1ccccn1)Nc1ccc(C(=O)c3ccccc3)cc1N2 (stereo not given) | 46* | 0 | . | 0 | . | -2
C[C@@H]1CCCCO[C@@H](CN(C)S(=O)(=O)c2ccccc2)[C@@H](C)CN([C@H](C)CO)C(=O)c2cc(NS(=O)(=O)c3ccc(F)cc3)ccc2O1 | -6 | 0 | 10 | 1.3*! | -15 | -2
